The record followed here is ChEMBL document CHEMBL1122255, “Synthesis and receptor binding studies relevant to the neuroleptic activities of some 1-methyl-4-piperidylidene-9-substituted-pyrrolo[2,1-b][3]benzazepine derivatives” (J Med Chem, 1983).

Assay [1] concerns the target T1, Alpha-2A adrenergic receptor (Bos taurus, UniProt Q28838).
T1 sequence (Q28838 whole entry): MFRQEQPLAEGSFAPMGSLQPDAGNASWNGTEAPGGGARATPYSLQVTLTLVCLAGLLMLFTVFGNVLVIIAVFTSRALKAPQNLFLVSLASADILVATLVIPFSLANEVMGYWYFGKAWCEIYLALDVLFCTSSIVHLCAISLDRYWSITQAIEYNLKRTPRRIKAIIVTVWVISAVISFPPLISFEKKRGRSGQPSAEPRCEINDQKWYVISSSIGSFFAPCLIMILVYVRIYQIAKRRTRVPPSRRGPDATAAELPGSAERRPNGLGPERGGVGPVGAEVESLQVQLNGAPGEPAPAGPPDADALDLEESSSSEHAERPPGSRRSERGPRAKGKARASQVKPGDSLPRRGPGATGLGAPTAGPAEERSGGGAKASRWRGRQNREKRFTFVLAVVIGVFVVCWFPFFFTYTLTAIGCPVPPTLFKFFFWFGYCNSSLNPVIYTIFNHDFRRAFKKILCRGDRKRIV
Kind of assay: Displacement of [3H]- clonidine radioligand binding at the alpha-2 adrenergic receptor binding site of calf cerebral cortex. The class given is tissue-based. The gist of the method: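 Calf cerebral cortex membranes were incubated with [3H]clonidine (23 Ci/mmol) at 0.2 nM and 3–5 triplicate test concentrations. Nonspecific binding was defined with 100 nM clonidine. Bound ligand was isolated by rapid filtration and counted by liquid scintillation. IC50 for displacing specific binding came from percent inhibition–concentration data by regression.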

Assay [2] concerns the target T2, Alpha-1A adrenergic receptor (Bos taurus, UniProt P18130).
T2 sequence (P18130 whole entry): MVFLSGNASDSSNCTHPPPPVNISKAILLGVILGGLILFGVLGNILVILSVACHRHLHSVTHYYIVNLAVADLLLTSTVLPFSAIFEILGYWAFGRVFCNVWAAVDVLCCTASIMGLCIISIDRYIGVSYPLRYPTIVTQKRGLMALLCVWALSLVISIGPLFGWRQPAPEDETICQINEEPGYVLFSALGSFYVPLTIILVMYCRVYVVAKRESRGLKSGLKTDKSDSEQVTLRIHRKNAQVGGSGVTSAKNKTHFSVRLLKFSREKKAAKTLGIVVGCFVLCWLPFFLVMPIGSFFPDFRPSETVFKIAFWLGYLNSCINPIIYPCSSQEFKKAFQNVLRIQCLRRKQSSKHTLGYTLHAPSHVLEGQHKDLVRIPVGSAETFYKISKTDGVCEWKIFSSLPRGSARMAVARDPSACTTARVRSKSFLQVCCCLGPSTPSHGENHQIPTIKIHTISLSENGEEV
In words: Displacement of [3H]- prazosin radioligand binding at the alpha 1-adrenergic binding site of calf cerebral cortex. The class given is tissue-based.

The target in assay [3] is Muscarinic acetylcholine receptor. In words: Displacement of [3H]- QNB binding at the muscarinic-cholinergic binding site of rat brain S1.

By Ki is commonly meant a measure of affinity in units of concentration, obtained from inhibition or displacement. For `CN1CCC(=C2c3ccccc3C=Cn3cccc32)CC1`, the figures for the inhibition constant (Ki) in assay [1], in assay [2] and in assay [3] were 0.226 µM, 0.029 µM and 0.0145 µM, respectively.

As for `CN1CCC(=C2c3cc(Br)ccc3CCn3cccc32)CC1`, the Ki in assay [1] turned out to be 0.43 µM; in assay [2], 0.044 µM; in assay [3] it was 0.06 µM.

In the case of `CN1CCC(=C2c3ccccc3CCn3cccc32)CC1`, the inhibitory constant (Ki) was 0.73 µM in assay [1], 0.13 µM in assay [2] and 0.049 µM in assay [3].

For `CN1CCC(=C2c3cc(Cl)ccc3CCn3cccc32)CC1`, the inhibition constant Ki was found to be 0.6 µM in assay [1], 0.08 µM in assay [2] and 0.048 µM in assay [3].

Consider `CN1CCC(=C2c3cc(C(=O)O)ccc3C=Cn3cccc32)CC1`, for which the Ki was 77 µM in assay [1], 1.2 µM in assay [2] and 9.8 µM in assay [3].

In the case of `CN1CCC(=C2c3cc(Br)ccc3C=Cn3cccc32)CC1`, the inhibition constant (Ki) in assay [1] came to 0.21 µM; in assay [2], 0.019 µM; in assay [3] it was 0.018 µM.

The molecule `CN1CCC(=C2c3cc(C(=O)O)ccc3CCn3cccc32)CC1` yielded an inhibition constant (Ki) in assay [3] greater than 50 µM.

For the molecule `CN1CCC(=C2c3cc(SC(F)(F)F)ccc3CCn3cccc32)CC1`, the Ki in assay [1] came out at 0.33 µM; in assay [2], 0.036 µM; in assay [3], 0.25 µM.

Turning to `CN1CCC(=C2c3cc(Cl)ccc3C=Cn3cccc32)CC1`, the Ki in assay [1] amounted to 0.31 µM; in assay [2] it was 0.02 µM; in assay [3], 0.02 µM.

In assay [3], `CN1CCC(=C2c3ccccc3C=Cc3ccccc32)CC1` [CYPROHEPTADINE] gave an inhibition constant (Ki) of 0.004 µM. This lies in the single-digit nanomolar range.

On to `CN1CCC(=C2c3cc(C#N)ccc3C=Cn3cccc32)CC1`, for which the Ki in assay [1] was 1.03 µM; in assay [2], 0.03 µM; in assay [3], 0.021 µM.

In the case of `CN1CCC(=C2c3cc(SC(F)(F)F)ccc3C=Cn3cccc32)CC1`, the values for the Ki in assay [1], in assay [2] and in assay [3] were 0.23 µM, 0.013 µM and 0.088 µM, respectively.

As to `CN1CCC(=C2c3cc(C#N)ccc3CCn3cccc32)CC1`, the results for the inhibitory constant (Ki) in assay [1] and in assay [3] were 2.05 µM and 0.27 µM, respectively.
